# Laboratory results as given in ChEMBL document CHEMBL3853307, “Anti-inflammatory Effect of Methyl Gallate on Experimental Arthritis: Inhibition of Neutrophil Recruitment, Production of Inflammatory Mediators, and Activation of Macrophages” (J Nat Prod, 2016).
# Activity calls are given as the source filed them. The rule behind the calls is not given here.
# Columns and labels:
# [1] = system: Mus musculus; experiment: Antiinflammatory activity in C57BL/6 mouse assessed as inhibition of zymosan-induced knee joint edema formation at 10 mg/kg, ip administered 1 hr prior to zymosan challenge measured at 6 hrs relative to control; assay type: functional; details: C57BL/6, Knee joint
# Procedure, shortened: (§1)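 Male C57BL/6 mice, fasted overnight, dosed orally (vehicle saline/water, 200 μL) or i.p. 1 h before zymosan (500 μg in 25 μL saline, i.a., left knee). Knee swelling measured as change in transverse diameter from basal by digital caliper (mm). Synovial washes (PBS/EDTA) counted on a particle counter; differentials from May-Grünwald-Giemsa cytospins, cells ×10^5/cavity. Sampled at 6 and/or 24 h; seven mice/group.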
# [2] = system: Mus musculus; experiment: Antiinflammatory activity in C57BL/6 mouse assessed as inhibition of zymosan-induced knee joint edema formation at 10 mg/kg, ip administered 1 hr prior to zymosan challenge measured at 24 hrs relative to control; assay type: functional; details: C57BL/6, Knee joint; procedure, shortened: as §1
# [3] = system: Mus musculus; experiment: Antiinflammatory activity in C57BL/6 mouse assessed as inhibition of zymosan-induced total leukocyte accumulation in articular cavity at 10 mg/kg, ip administered 1 hr prior to zymosan challenge measured at 6 to 24 hrs; assay type: functional, organism-based; procedure, shortened: as §1
# [4] = system: Mus musculus; experiment: Antiinflammatory activity in C57BL/6 mouse assessed as inhibition of zymosan-induced neutrophil migration in articular cavity at 10 mg/kg, ip administered 1 hr prior to zymosan challenge measured at 6 to 24 hrs; assay type: functional, organism-based; procedure, shortened: as §1
# [5] = system: Mus musculus; experiment: Antiinflammatory activity in C57BL/6 mouse assessed as inhibition of zymosan-induced mononuclear cells migration in articular cavity at 10 mg/kg, ip administered 1 hr prior to zymosan challenge measured at 6 to 24 hrs; assay type: functional, organism-based; procedure, shortened: as §1
# [6] = system: Mus musculus; experiment: Antiinflammatory activity in C57BL/6 mouse assessed as inhibition of zymosan-induced synovial hyperplasia at 10 mg/kg, ip administered 1 hr prior to zymosan challenge measured at 6 to 24 hrs by hematoxylin and eosin staining-based optical microscopy; assay type: functional, organism-based
# Procedure, shortened: (§2)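 Mice dosed orally or i.p. 1 h before i.a. zymosan (500 μg/cavity) or saline. Whole knees taken at 6 and 24 h from six mice, fixed in 10% formalin 48 h, decalcified in 10% EDTA/PBS 1−2 weeks, paraffin-embedded. 5 μm sections H&E-stained and examined by light microscopy. Parameter scores summed into an arthritis index; means ± SEM, two experiments.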
# [7] = system: Mus musculus; experiment: Antiinflammatory activity in C57BL/6 mouse assessed as inhibition of zymosan-induced infiltration of inflammatory cells into synovial tissue at 10 mg/kg, ip administered 1 hr prior to zymosan challenge measured at 6 to 24 hrs by hematoxylin and eosin staining-based optical microscopy; assay type: functional, organism-based; procedure, shortened: as §2
# [8] = system: Mus musculus; experiment: Antiinflammatory activity in C57BL/6 mouse assessed as inhibition of zymosan-induced bleeding in synovial tissue at 10 mg/kg, ip administered 1 hr prior to zymosan challenge measured at 6 to 24 hrs by hematoxylin and eosin staining-based optical microscopy; assay type: functional, organism-based; procedure, shortened: as §2
# [9] = system: Mus musculus; experiment: Antiinflammatory activity in C57BL/6 mouse assessed as inhibition of zymosan-induced arthritis score at 10 mg/kg, ip administered 1 hr prior to zymosan challenge measured at 6 to 24 hrs by hematoxylin and eosin staining-based optical microscopy; assay type: functional, organism-based; procedure, shortened: as §2
# [10] = system: Mus musculus; experiment: Antiinflammatory activity in C57BL/6 mouse assessed as inhibition of zymosan-induced IL6 production in cell-free supernatant of knee joint synovial washes at 10 mg/kg, ip administered 1 hr prior to zymosan challenge measured at 6 to 24 hrs by sandwich ELISA method; assay type: functional, organism-based
# Procedure, shortened: (§3)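 Male C57BL/6 mice (18−22 g), fasted overnight, dosed orally (in filtered water, 200 μL) or i.p. 1 h before i.a. zymosan (500 μg in 25 μL saline) into left knee; contralateral knee got vehicle. Synovial cavity washed twice with 150 μL PBS/10 mM EDTA at 6 and 24 h; washes spun 400g 10 min, 4 °C. Cytokines measured by sandwich ELISA, LTB4/PGE2 by EIA (pg/mL); six mice/group, two experiments.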
# [11] = system: Mus musculus; experiment: Antiinflammatory activity in C57BL/6 mouse assessed as inhibition of zymosan-induced TNFalpha production in cell-free supernatant of knee joint synovial washes at 10 mg/kg, ip administered 1 hr prior to zymosan challenge measured at 6 to 24 hrs by sandwich ELISA method; assay type: functional, organism-based; procedure, shortened: as §3
# [12] = system: Mus musculus; experiment: Antiinflammatory activity in C57BL/6 mouse assessed as inhibition of zymosan-induced IL-1beta production in cell-free supernatant of knee joint synovial washes at 10 mg/kg, ip administered 1 hr prior to zymosan challenge measured at 6 to 24 hrs by sandwich ELISA method; assay type: functional, organism-based; procedure, shortened: as §3
# [13] = system: Mus musculus; experiment: Antiinflammatory activity in C57BL/6 mouse assessed as inhibition of zymosan-induced CXCL1/KC production in cell-free supernatant of knee joint synovial washes at 10 mg/kg, ip administered 1 hr prior to zymosan challenge measured at 6 to 24 hrs by sandwich ELISA method; assay type: functional, organism-based; procedure, shortened: as §3
# [14] = system: Mus musculus; experiment: Antiinflammatory activity in C57BL/6 mouse assessed as inhibition of zymosan-induced PGE2 production in cell-free supernatant of knee joint synovial washes at 10 mg/kg, ip administered 1 hr prior to zymosan challenge measured at 6 to 24 hrs by immunosorbent assay; assay type: functional, organism-based; procedure, shortened: as §3
# [15] = system: Mus musculus; experiment: Antiinflammatory activity in C57BL/6 mouse assessed as inhibition of zymosan-induced LTB4 production in cell-free supernatant of knee joint synovial washes at 10 mg/kg, ip administered 1 hr prior to zymosan challenge measured at 6 to 24 hrs by immunosorbent assay; assay type: functional, organism-based; procedure, shortened: as §3
# [16] = system: Neutrophil; experiment: Antiinflammatory activity in C57BL/6 mouse neutrophils assessed as inhibition of CXCL1/KC-induced neutrophil chemotaxis at 50 nM preincubated for 1 hr followed by CXCL1/KC-induction measured after 1 hr by Wright-Giemsa staining-based light microscopic method; assay type: functional, cell-based
# Procedure, shortened: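 Bone marrow neutrophils from C57BL/6 femurs, purified on a 65%/72% Percoll gradient (~85−90% purity). 10^5 cells preincubated 1 h with compound or medium, then placed in a 48-well Boyden chamber over CXCL-1/KC (250 nM) across a 5 μm polycarbonate filter, 60 min at 37 °C, 5% CO2. Filter Wright-Giemsa stained; migrated cells counted in 15 fields; quadruplicate wells.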
# [17] = system: J774.A1; experiment: Antiinflammatory activity in mouse J774A.1 cells assessed as inhibition of zymosan and IFNgamma-induced IL6 production in cell-free supernatant at 1 uM preincubated for 1 hr followed by zymosan and IFNgamma addition measured after 24 hrs by sandwich ELISA; assay type: functional, cell-based
# Procedure, shortened: (§4)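 J774A.1 macrophages (1 × 10^5/well, RPMI/10% FBS) adhered 24 h, preincubated 1 h with compound (0.1−10 μM) or dexamethasone (1 μM), then stimulated with zymosan (10 μg per 10^5 cells) and/or IFN-γ (25 U/mL) for 24 h. Supernatant IL-6 by sandwich ELISA; nitrite by Griess reaction at 540 nm. Quadruplicate wells, two experiments.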
# [18] = system: J774.A1; experiment: Antiinflammatory activity in mouse J774A.1 cells assessed as inhibition of zymosan and IFNgamma-induced COX2 expression at 1 uM preincubated for 1 hr followed by zymosan and IFNgamma addition measured after 24 hrs by Western blot analysis; assay type: functional, cell-based
# Procedure, shortened: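 J774A.1 cells in six-well plates pretreated 1 h (0.1−10 μM) before zymosan (10 μg per 10^5 cells) and/or IFN-γ (25 U/mL) for 24 h. Lysates (Tris/NaCl/MgCl2/0.5% NP40 with protease inhibitors); 30 μg protein run on 7.5% SDS-PAGE, transferred to PVDF, probed for COX-2, iNOS and α-tubulin.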
# [19] = system: J774.A1; experiment: Antiinflammatory activity in mouse J774A.1 cells assessed as inhibition of zymosan and IFNgamma-induced nitric oxide production at 1 uM preincubated for 1 hr followed by zymosan and IFNgamma addition measured after 24 hrs by colorimetric Griess test; assay type: functional, cell-based; procedure, shortened: as §4
smiles,measurement,setting,value
C[C@@H]1C[C@H]2[C@@H]3CCC4=CC(=O)C=C[C@]4(C)[C@@]3(F)[C@@H](O)C[C@]2(C)[C@@]1(O)C(=O)CO [DEXAMETHASONE],inhibition in vivo at 10 mg/kg,[1],42%
same,inhibition in vivo at 10 mg/kg,[2],48%
same,inhibition,[3],Active
same,inhibition,[4],Active
same,inhibition,[5],Active
same,inhibition,[6],Active
same,inhibition,[7],Active
same,inhibition,[8],Active
same,inhibition,[9],Active
same,inhibition,[10],Active
same,inhibition,[11],Active
same,inhibition,[12],Active
same,inhibition,[13],Active
same,inhibition,[14],Active
same,inhibition,[15],Active
same,inhibition,[16],Active
same,inhibition,[17],Active
same,inhibition,[18],Active
same,inhibition,[19],Active
